Compounds with a hit are over-represented: about 3.5% of the library has one in this group of screens.
RGS4 act: RGS4 potentiation or activation. HEK293 M3R/inducible RGS4, carbachol calcium flux Fluo4; stronger effect = lower value. hit rate 0.92% among 310,000. B-score at 10 µM;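 active = B-score of the integrated calcium signal more than 4 SD below the library mean, with starting fluorescence not abnormally high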;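 note: negative B-score means reduced calcium response which marks RGS4 activation or potentiation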
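test system = HEK293 cells with stable M3R and inducible RGS4 | schedule = recording 10 s baseline at 1 Hz, 100 s post-agonist | technique = Fluo4-AM (2 µM) calcium-flux fluorescence, kinetic read | measure = Agonist-evoked peak-minus-minimum fluorescence over baseline, integrated ratio, B score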
MrgX1 antag: human MrgX1 receptor antagonism, primary screen. MRGX1-HEK293 calcium flux, Fluo-4, BAM8-22 antagonism; stronger effect = lower value. B-score at 10 µM. hit rate 1.3% among 310,000;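 active = calcium-response B-score plate-corrected more than 3 library SD below zero, starting fluorescence within 5 deviations, no agonist response on first addition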;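 note: peak minus trough fluorescence over baseline after final BAM8-22 challenge near maximal dose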
Target sequence (Q96LB2 whole entry, looked up): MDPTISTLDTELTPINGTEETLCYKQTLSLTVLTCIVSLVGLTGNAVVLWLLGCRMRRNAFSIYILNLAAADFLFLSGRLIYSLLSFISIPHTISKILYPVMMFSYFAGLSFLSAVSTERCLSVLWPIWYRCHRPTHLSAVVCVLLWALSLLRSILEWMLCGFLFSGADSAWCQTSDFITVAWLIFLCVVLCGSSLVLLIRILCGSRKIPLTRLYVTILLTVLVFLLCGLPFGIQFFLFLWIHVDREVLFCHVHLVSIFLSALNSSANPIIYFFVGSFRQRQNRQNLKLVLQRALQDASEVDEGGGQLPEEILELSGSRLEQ
RGS4 inh: human RGS4 inhibition. P49798. HEK293 M3R/RGS4 inducible, Fluo-4 calcium flux; stronger effect = higher value; triggered by carbachol at its EC20. B-score at 10 µM. hit rate 0.45% among 310,000. AID 463165;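 active = B-score, a plate-corrected calcium signal, over three deviations above library mean, with baseline fluorescence within five deviations of library mean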;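 note: RGS4 expression induced by doxycycline in cells with stable M3 receptor; B-score is computed from the integrated fluorescence ratio over baseline after carbachol; higher B-score means a larger calcium signal and so more RGS4 inhibition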
Target sequence (P49798 whole entry, looked up): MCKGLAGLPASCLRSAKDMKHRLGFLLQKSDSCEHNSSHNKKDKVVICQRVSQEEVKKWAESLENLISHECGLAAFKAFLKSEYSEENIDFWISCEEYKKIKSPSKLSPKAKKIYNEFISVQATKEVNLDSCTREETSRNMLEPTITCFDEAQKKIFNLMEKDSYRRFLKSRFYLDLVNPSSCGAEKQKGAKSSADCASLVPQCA
MrgX1 allo act: allosterically activates human MrgX1 receptor signaling; Q96LB2; MrgX1-HEK293, Fluo-4 calcium flux, FDSS; stronger effect = higher value; B-score at 10 µM; hit rate 0.63% among 310,000;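 active = plate-corrected calcium response at least 3 library SD above typical, normal starting fluorescence, not activating the receptor alone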;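 note: compound read alongside a low EC10 to EC30 dose of BAM8-22 agonist; peak minus trough fluorescence over baseline measured at the second addition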
MrgX1 ag: human MrgX1 receptor agonism, primary screen. hit rate 0.44% among 310,000. B-score at 10 µM. Q96LB2. MrgX1-HEK293 cells, Fluo-4 calcium fluorescence, agonist mode; stronger effect = higher value;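 active = calcium response B-score plate-corrected fluorescence ratio at least 3 library SD, with starting fluorescence B-score inside 5 SD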
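Material – MrgX1-expressing HEK293 cells · Input – 15,000 cells seeded per well · Dosing – compound as first of three additions · Times – overnight seeding, then 1 h dark dye loading · Measured by – kinetic Fluo-4 NW fluorescence of intracellular calcium · Read-out – B-scored fluorescence response ratio · Benchmarks – positive and negative control wells on each plate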
* hit, by the source's call; i = inactive; / = no result given; ! = a repeat was not active.

SMILES	RGS4 act	MrgX1 antag	RGS4 inh	MrgX1 allo act	MrgX1 ag
O=C1Nc2ccccc2/C1=C/c1cnc[nH]1	i	-6.7*	i	i	i
c1ccc(CNCCc2ccc3c(c2)OCO3)nc1	i	i	i	i	i
O=C(C1CCN(S(=O)(=O)N2CCOCC2)CC1)N1CCC2(CC1)OCCO2	i	i	i	i	i
COC(=O)C1=C(c2cccc(OC)c2OC)C[C@@H]2CC[C@H]1N2C(=O)N1CCCC1	i	i	i	i	i
O=C1NC(=O)N(c2ccccc2)C(=O)/C1=C\c1ccc([N+](=O)[O-])s1	i	i	i	i	i
O=C(C(=O)N1CCOCC1)c1cn(Cc2ccccc2F)c2ccccc12	i	i	i	i	i
CCN(CC)c1ccc(N=Cc2c(O)n(Cc3ccccc3)c(=O)[nH]c2=O)cc1	-7.3*!	i	i	i	i
CC(=O)O[C@H]1CC[C@@]2(C)[C@H](C1)C(=O)C[C@H]1[C@@H]3CC[C@@H]4[C@@H](CN5C[C@@H](C)CC[C@H]5[C@@]4(C)O)[C@@H]3C[C@@H]12	-7*	i	i	i	i
CCCC[N+]12CCC(CC1)C(=C(c1ccccc1)c1ccccc1)C2	-8.6*	i	i	i	i
O=C(c1ccc(Cl)cc1)C1CCCN(Cc2ccc3ncccc3c2)C1 (stereo unspecified)	-7.3*	i	i	i	i
CC[n+]1c(SC)ccc2cc(OC)ccc21	i	i	i	i	i
CC[C@@H]1C(=O)OC[C@@H]1Cc1cncn1C	/	i	/	8.7*	i
O=C(c1ccc(Cl)cc1)C1CCCN(Cc2cccc3cnccc23)C1 (stereo unspecified)	-7.3*	i	i	i	i
COc1cc(N2CCOCC2)ccc1/C=C1\C(=O)NC(=O)N(Cc2ccc3c(c2)OCO3)C1=O	i	i	i	12*	i
Nc1c(C(=O)NCc2ccco2)c2nc3ccccc3nc2n1Cc1ccccc1	i	i	i	i	i
Nc1ccc(C2(c3ccc(N)cc3)CN3CCC2CC3)cc1	i	i	i	i	i
Brc1ccccc1CNCCc1ccc2c(c1)OCO2	i	i	i	i	i
CC1Oc2cc3c(-c4c(O)cc(O)c5c(O)c6c(cc45)OC(C)C(C)C6=O)c(O)cc(O)c3c(O)c2C(=O)C1C (stereo unspecified)	i	-5.9*	i	i	i
CCN1C[C@]2(C)CC[C@H](O)[C@]34C1[C@H](C[C@H]23)[C@@]1(O)C[C@H](OC)[C@H]2C[C@@H]4[C@@H]1C2O (stereo partly specified)	/	i	/	i	i
CN(C)c1ccc(-[n+]2c(-c3ccccc3)cc(-c3ccccc3)cc2-c2ccccc2)cc1	-9*	/	i	/	/
c1ccc(-n2ccnc2)cc1	i	i	i	i	i
O=c1c2ccccc2[se]n1-c1ccccc1	i	i	i	i	40*
C/C(=N\NC(=O)c1ccccc1)c1c(O)n(C2CCCCC2)c(=O)[nH]c1=O	i	i	i	i	i
COP(=O)(OC)C(NC(=O)C(C)(C)C)=C(Cl)Cl	i	-5.8*	i	i	i
CC(C)N(CC(O)c1cccc([N+](=O)[O-])c1)C(C)C (stereo unspecified)	i	-6.2*	i	i	i
SMILES	RGS4 act	MrgX1 antag	RGS4 inh	MrgX1 allo act	MrgX1 ag
CCOC(=O)C1(CCc2ccccc2)CCN(Cc2csc(C(C)=O)c2)CC1	i	i	i	i	i
CC(Cc1ccccc1Sc1ccccc1)N(C)C (stereo unspecified)	-9.3*	i	i	i	i
O=c1[nH]c(=O)n(CC2CCCO2)c(O)c1/C=C1\C=Nc2ccccc21 (stereo unspecified)	i	i	i	i	34*
CCc1ccccc1NC(=O)N1C[C@H]2C[C@@H](C1)c1cccc(=O)n1C2	i	i	i	i	i
Cc1cc(N2CCCC2)ccc1C=C(C#N)C#N	i	-5.5*	i	i	i
CC1(C(=O)O)CCCC2(C)c3cc(O)ccc3CCC12 (stereo unspecified)	i	i	i	i	i
Cn1c(=O)c2c(nc(N/N=C/c3c(O)n(C4CCCCC4)c(=S)[nH]c3=O)n2C)n(C)c1=O	i	i	i	i	i
C=C(C=O)CC1CC(O)[C@]2(C)OC3CC4OC5C[C@]6(C)O[C@]7(C)CCC8OC9C[C@]%10(C)OC%11C(C)=CC(=O)OC%11CC%10OC9C[C@@H](C)C8OC7CC6O[C@]5(C)CC5OC5C4OC3CC2O1 (stereo partly specified)	i	-5.4*	i	i	i
COc1cccc(OCC(=O)N2CCN(C)CC2)c1	i	i	i	i	i
N/C(=N\[N+](=O)[O-])N1CCN(C(=O)c2ccccc2)CC1	i	i	i	i	i
C=CCn1c(O)c(C(CC)=NCc2ccco2)c(=O)[nH]c1=O	i	i	i	i	i
C=C1C2[C@H](OC(C)=O)[C@@H]3CC(=O)[C@]4(C)OC[C@@]3(C)[C@@]4(O)[C@@H](OC(C)=O)[C@H](OC(C)=O)[C@@]2(COC(=O)c2ccccc2)[C@@H](OC(C)=O)C[C@@H]1O (stereo partly specified)	i	-5.4*	i	i	i
CCC(=NCCc1c[nH]c2ccccc12)c1c(O)n(C)c(=O)n(C)c1=O	i	i	i	i	i
Cc1ccc(C[n+]2c(-c3ccc(C)cc3)cc(-c3ccc(C)cc3)cc2-c2ccc(C)cc2)cc1	-7.2*	-13*	i	i	i
C[N+]1=C(/C=C/Nc2ccccc2)C(C)(C)c2ccccc21	i	-4.9*	i	i	i
O=C(O)C1=CC2c3ccccc3C1c1ccccc12	i	i	i	i	i
C[N+]1(C)C2CCC1CC(OC(=O)C(CO)c1ccccc1)C2 (stereo unspecified)	-8.6*	i	i	i	i
CN1CCN(Cc2cc(C(C)(C)C)c(O)c(C(C)(C)C)c2)CC1	i	-5.2*	i	i	i
Cc1ccc(/C=C2/C(=O)NC(=O)N(Cc3ccc(F)cc3)C2=O)o1	i	i	11*	i	i
O=C(c1ccccc1)C(CN1CCCC1)c1ccccc1 (stereo unspecified)	-8.4*	i	i	i	i
Cn1c(O)c(C=NC2CCN(Cc3ccccc3)CC2)c(=O)[nH]c1=O	i	i	i	i	i
CCCCCn1c(=O)c(C(=O)Nc2ccccc2)c(O)c2ccccc21	i	i	i	i	i
Cc1cccc(NP(=O)(Oc2ccccc2)Oc2ccccc2)c1C	i	i	i	i	i
Cc1nn(Cc2ccccc2)c(C)c1C(=O)NCc1ccccc1	i	i	i	i	i
O=[N+]([O-])c1cc(O)c(O)c([N+](=O)[O-])c1	/	-5.4*	/	i	i
O=C1C(=O)c2ccccc2-c2ccccc21	i	i	i	i	i
Cn1c(O)c(C=NCCCCCCCCCCC(=O)O)c(=O)n(C)c1=O	i	i	i	i	i
O=C1Nc2cc(C(=O)N3CCC4(CC3)OCCO4)ccc2NC1CSCc1cccc(F)c1 (stereo unspecified)	i	i	i	i	42*
CCCNC1=C(C)C(=O)C2=C(C1=O)C(COC(N)=O)[C@]1(OC)C3NC3CN21 (stereo partly specified)	i	i	i	i	i
